Compound activity deposited in PubChem BioAssay by several laboratories.
HUVEC inhibit: inhibitors of human endothelial cell proliferation | 86,000 compounds, 1.1% hits | viability, % at 10 µM (by protocol) | HUVEC proliferation, CellTiter-Glo luminescence, 72 h; stronger effect = lower value;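 active means viability at or below 30%; inactive means viability above 30%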
Jurkat tox 60K: reduces viability or proliferation of Jurkat cells; Jurkat E6.1 viability, ATP luminescence, 48 h; inhibition, % at 4 µM; 56,000 compounds, 1.2% hits;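 active means inhibition above the mean inhibition of all tested compounds plus 3 SD, cut at about 28% in these data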
H69AR inhibit: blocks growth of human H69AR lung tumor cells | 85,000 compounds, 6% hits | AID 598 | viability, % at 10 µM | H69AR lung tumor viability, ATP luminescence, 72 h; stronger effect = lower value;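 active means viability at or below 40%; inactive means viability above 40%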;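 further: multidrug resistant small cell line overexpressing MRP-1 efflux transporter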
Ecoli WT expand: E. coli BW25113 growth inhibition, expanded screen; 98,000 compounds, 0.15% hits; growth inhibition, % at 100 µM; OD600 absorbance;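 active means growth inhibition above about 50% at one test dose, limit read from the data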;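 further: growth measured after 20 h incubation at 37 °C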
tolC growth inh: blocks growth of E. coli BW25113 tolC mutant | OD615 | growth inhibition, % at 10 µM (by protocol) | 65,000 compounds, 2.2% hits;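 active means growth inhibition at or above a cutoff equal to the mean over every tested compound plus 3 SD, cut at about 60% in these data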;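 further: growth measured after 20 h incubation at 37 °C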
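Test system: E. coli BW25113 ΔtolC::kan bacteria; incubation: 37 °C, 20 h exposure; medium: LB broth supplemented with 50 µg/mL kanamycin; read-out basis: percent growth inhibition; signal: A615 absorbance measurement; compound: 10 µM final, single dose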
Fibroblast inh: blocks proliferation of human lung fibroblasts. LL 47 human lung fibroblast viability, ATP luminescence; stronger effect = lower value. 85,000 compounds, 1.1% hits. viability, % at 10 µM;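 active means viability at or below 50% in the single dose screen; inactive means viability above 50%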;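 further: compound exposure lasted 72 h before the ATP readout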
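Assay system: human lung fibroblast line LL 47, low passage. Input: 1,150 fibroblasts seeded per well. Times: overnight cell rest, 72 h compound treatment at 37 °C. Evaluation: % viability of median cell-only signal. Technique: luminescent ATP detection, CellTiter-Glo. Control set: cell-only wells, no compound.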
A number is an active result. A selection: hits, their analogues and other compounds. The true share with any hit is near 6.4%.

Screening CCOc1cc(C)c(Cl)cc1S(=O)(=O)n1cnc2ccccc21 returned HUVEC inhibit inactive, Jurkat tox 60K inactive, H69AR inhibit 39, Ecoli WT expand inactive, tolC growth inh inactive and Fibroblast inh inactive.
`CC(=O)Nc1ccc(OCC(O)Cn2nc(C)c(Br)c2C)cc1` (stereo not drawn) gave HUVEC inhibit inactive, H69AR inhibit inactive and Fibroblast inh inactive.
For CCCCOC(=O)Cn1c(=N)n(CCN2CCOCC2)c2ccccc21 the results were HUVEC inhibit inactive, H69AR inhibit inactive, tolC growth inh inactive and Fibroblast inh inactive.
For COC(=O)c1ccccc1OCCCOc1ccc(C=O)cc1OC the results were Ecoli WT expand inactive.
CCOCCCNC(=O)C1CCN(c2cc(C)nc3c(-c4ccc(OC)c(OC)c4)c(C)nn23)CC1 was read as HUVEC inhibit inactive, Jurkat tox 60K inactive, H69AR inhibit 32.9, Ecoli WT expand inactive, tolC growth inh inactive and Fibroblast inh inactive.
Screening CCCc1cc(=O)oc2cc(OCC(=O)N3CCc4ccccc43)ccc12 returned HUVEC inhibit inactive, H69AR inhibit inactive, Ecoli WT expand inactive and Fibroblast inh inactive.
For CCOC(=O)C1CCN(C(=O)CSc2nnc(-c3ccco3)n2-c2ccccc2)CC1 the results were HUVEC inhibit inactive, Jurkat tox 60K inactive, H69AR inhibit inactive, Ecoli WT expand inactive, tolC growth inh inactive and Fibroblast inh inactive.
Screening COc1ccc(S(=O)(=O)N2CCN(CC(=O)Nc3ccc(C)c(F)c3)CC2)cc1 returned HUVEC inhibit inactive, Jurkat tox 60K inactive, H69AR inhibit 4.9, Ecoli WT expand inactive, tolC growth inh inactive and Fibroblast inh inactive.
CC(=O)Nc1ccc(S(=O)(=O)Nc2nc3ccccc3nc2Sc2nncn2C)cc1 was read as HUVEC inhibit inactive, H69AR inhibit inactive, Ecoli WT expand inactive, tolC growth inh inactive and Fibroblast inh inactive.
For Cc1cc2c(cc1C)CSC(c1ccc3ccccc3c1O)SC2 the results were HUVEC inhibit inactive, H69AR inhibit 38, Ecoli WT expand inactive and Fibroblast inh inactive.
`CCc1ccc(C(=O)Cn2ncc(Cl)c(Cl)c2=O)cc1` gave HUVEC inhibit 6.8, H69AR inhibit 6.1, Ecoli WT expand inactive and Fibroblast inh 28.9.
Screening CCOc1c2ccc(C(=O)N[C@H](C)C3CCCCC3)cc2nn1CC returned Ecoli WT expand inactive.
`COC(=O)COc1ccc(S(=O)(=O)Nc2ccc3c(c2)OCO3)cc1Cl` gave HUVEC inhibit 2.3, Jurkat tox 60K inactive, H69AR inhibit inactive, Ecoli WT expand inactive, tolC growth inh inactive and Fibroblast inh 44.
Screening COc1cc(S(=O)(=O)N2CCC(O)(c3cccc(C(F)(F)F)c3)CC2)ccc1-n1cnnn1 returned HUVEC inhibit inactive, H69AR inhibit inactive, Ecoli WT expand inactive, tolC growth inh 100 and Fibroblast inh inactive.
Screening COc1ccc(CNc2nc3c(c(C(F)(F)F)n2)CCCCC3)cc1 returned HUVEC inhibit inactive, H69AR inhibit inactive, Ecoli WT expand inactive, tolC growth inh inactive and Fibroblast inh inactive.
For CS(=O)(=O)c1ccc2nc(NC(=O)c3cccs3)sc2c1 the results were HUVEC inhibit inactive, Jurkat tox 60K inactive, H69AR inhibit 25, Ecoli WT expand inactive, tolC growth inh inactive and Fibroblast inh inactive.
`Cn1c(=O)c2c(nc(NCc3ccco3)n2C/C=C/c2ccccc2)n(C)c1=O` gave HUVEC inhibit inactive, Jurkat tox 60K 49.3, H69AR inhibit inactive, tolC growth inh inactive and Fibroblast inh inactive.
For O=C(O)CSc1nnc(-c2ccccc2)o1 the results were HUVEC inhibit inactive, Jurkat tox 60K inactive, H69AR inhibit inactive, Ecoli WT expand inactive, tolC growth inh inactive and Fibroblast inh inactive.
Screening COc1ccc(CC(=O)Nc2cc(C)c3c(=O)oc4ccccc4c3n2)cc1 returned HUVEC inhibit inactive, Jurkat tox 60K inactive, H69AR inhibit 22.1, tolC growth inh inactive and Fibroblast inh inactive.
`CC12CCC(C(=O)N3CCN(Cc4ccccc4)CC3)(OC1=O)C2(C)C` (stereo not drawn) gave HUVEC inhibit inactive, Jurkat tox 60K inactive, H69AR inhibit inactive, Ecoli WT expand inactive, tolC growth inh inactive and Fibroblast inh inactive.
Screening CCN(c1ccccc1)S(=O)(=O)c1ccc(NC(=S)NC(=O)c2ccc(Br)o2)cc1 returned Ecoli WT expand inactive.
`CC(=O)n1nc(-c2ccccc2)nc1NCc1ccc(F)cc1` gave HUVEC inhibit inactive, Jurkat tox 60K inactive, H69AR inhibit inactive, Ecoli WT expand inactive, tolC growth inh inactive and Fibroblast inh inactive.
CN(CC1CCCO1)S(=O)(=O)c1ccc(C(=O)Nc2nc(-c3ccccn3)cs2)cc1 (stereo not drawn) was read as HUVEC inhibit inactive, Jurkat tox 60K 52.5, H69AR inhibit inactive, Ecoli WT expand inactive, tolC growth inh inactive and Fibroblast inh 41.5.
O=C(COc1cccc(OC(F)F)c1)Nc1ccc(SC(F)F)cc1 was read as Ecoli WT expand inactive and tolC growth inh 70.
Screening Cc1ccc2cc(C(c3nnnn3CC3CCCO3)N3CCc4ccccc4C3)c(=O)[nH]c2c1 (stereo not drawn) returned HUVEC inhibit inactive, Jurkat tox 60K inactive, H69AR inhibit inactive, Ecoli WT expand inactive, tolC growth inh inactive and Fibroblast inh inactive.
`O=C(COC(=O)C1CCC1)NCc1ccccc1Cl` gave HUVEC inhibit inactive, Jurkat tox 60K inactive, H69AR inhibit inactive, Ecoli WT expand inactive and tolC growth inh inactive.
`CC1=CC(C)(C)N2C(=O)C3(C(C#N)=C(N)OC4=C3C(=O)CC(C)(C)C4)c3c(C)c(C)cc1c32` (stereo not drawn) gave HUVEC inhibit inactive, H69AR inhibit inactive, Ecoli WT expand inactive and Fibroblast inh inactive.
For O=C(O)/C=C1\NC(=O)c2ccccc21 the results were Ecoli WT expand inactive and tolC growth inh inactive.
Screening CCCCCn1ccc(=O)c2c(C(F)(F)F)nccc21 returned HUVEC inhibit inactive, H69AR inhibit inactive and Fibroblast inh inactive.
Cc1cccc(Cn2c(NCC(C)O)nc3c2c(=O)n(C)c(=O)n3C)c1 (stereo not drawn) was read as HUVEC inhibit inactive, Jurkat tox 60K 39.0, H69AR inhibit inactive, Ecoli WT expand inactive, tolC growth inh inactive and Fibroblast inh inactive.
Cc1cccc(Cn2c(NCCO)nc3c2c(=O)n(C)c(=O)n3C)c1 was read as HUVEC inhibit inactive, Jurkat tox 60K 89.4, H69AR inhibit inactive, Ecoli WT expand inactive, tolC growth inh inactive and Fibroblast inh inactive.
